Test results published in ChEMBL document CHEMBL1121974, “Structure-activity relationships of some technetium-99m labeled [(thioethyl)amino] carboxylates” (J Med Chem, 1982).

Key:
Mus musculus [1] = assay: Percent injected radioactivity was determined in kidney after intravenous administration into the tail vein of male swiss albino mice after 60 min; format: ADME, organism-based; details: in vivo, 1 h
Summary of the method: (§1)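 Mice weighing 20–25 g received 0.2 mL (2 μCi) and were held in metabolic cages. At 60 min they were killed with ether, with the penis ligated. Organs were γ-counted, tail counts were subtracted from the dose, and values are the mean of five ±SD.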

Mus musculus [2] = assay: Percent injected radioactivity was determined in muscle after intravenous administration into the tail vein of male swiss albino mice after 60 min; format: ADME, organism-based, Muscle tissue; set-up: concentration or dose not given beside the values; details: in vivo, 1 h; summary of the method: as §1
Mus musculus [3] = assay: Percent injected radioactivity was determined in urine after intravenous administration into the tail vein of male swiss albino mice after 60 min; format: ADME, organism-based; set-up: concentration or dose not given beside the values; details: in vivo, 1 h; summary of the method: as §1
Mus musculus [4] = assay: Percent injected radioactivity was determined in intestine after intravenous administration into the tail vein of male swiss albino mice, after 60 min; format: ADME, organism-based; details: in vivo, 1 h; summary of the method: as §1
Mus musculus [5] = assay: Percent injected radioactivity was determined in liver and gallbladder after intravenous administration into the tail vein of male swiss albino mice after 60 min; format: ADME, organism-based; set-up: concentration or dose not given beside the values; details: in vivo, 1 h; summary of the method: as §1
Mus musculus [6] = assay: Percent injected radioactivity was determined in blood after intravenous administration into the tail vein of male swiss albino mice after 60 min; format: ADME, organism-based; details: in vivo, 1 h; summary of the method: as §1
[7] = Acidity constant pK1 was measured; format: ADME; details: read-out: pK1
Summary of the method: (§2)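 Acid-base titration of the free ligands over a pH range, followed by the chemical shifts of nonlabile protons. Macroscopic constants were assigned to the COOH, SH and NH⁺ dissociation steps; microscopic constants were not obtained.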

[8] = Acidity constant pK2 was measured; format: ADME; details: read-out: pK2; summary of the method: as §2
[9] = Acidity constant pK3 was measured; format: ADME; details: read-out: pK3; summary of the method: as §2
[10] = Acidity constant pK3' was measured; format: ADME; details: read-out: pK3'; summary of the method: as §2

| Radioactivity (Mus musculus [1]) [%] | Radioactivity (Mus musculus [2]) [%] | Radioactivity (Mus musculus [3]) [%] | Radioactivity (Mus musculus [4]) [%] | Radioactivity (Mus musculus [5]) [%] | Radioactivity (Mus musculus [6]) [%] | pKa [7] | pKa [8] | pKa [9] | pKa [10] | SMILES |
| --- | --- | --- | --- | --- | --- | --- | --- | --- | --- | --- |
| 3.567 | 3.56 | 34.1 | 25.533 | 8.568 | 4.55 | – | – | – | – | CCSCCN(CC(=O)O)CC(=O)O |
| 5.677 | 7.553 | 52.11 | 4.743 | 1.92 | 3.598 | 1.9 | 7.7 | 10.6 | – | O=C(O)CN(CCS)CC(=O)O |
| 1.842 | 5.254 | 9.74 | 51.3 | 22.748 | 4.41 | – | – | – | – | O=C(O)CN(CCSc1ccc2ccccc2c1)CC(=O)O |
| 5.62 | 3.472 | 39.5 | 16.924 | 4.3 | 3.46 | 1.1 | 9 | 11.6 | 4.6 | O=C(O)CN(CCS)CCN(CCS)CC(=O)O |
| 2.767 | 4.013 | 15.967 | 52.4 | 12.7 | 2.8 | – | – | – | – | CCCCSCCN(CC(=O)O)CC(=O)O |
| 21.823 | 24.17 | 30.04 | 5.693 | 12.617 | 18.873 | – | – | – | – | O=C(O)C(S)C(S)C(=O)O (stereo not drawn) |
| 2.083 | 3.32 | 11.371 | 58.02 | 8.429 | 2.627 | 2.1 | – | 9.1 | – | O=C(O)CN(CCSCc1ccccc1)CC(=O)O |
| 5.318 | 6.988 | 36.323 | 16.702 | 5.448 | 4.176 | 2.6 | 8.5 | 11.6 | – | Cl.O=C(O)CNCCS |
| 4.24 | 7.97 | 50.09 | 8.9 | 3.085 | 4.64 | 2.3 | – | 9.2 | – | O=C(O)CN(CCSSCCN(CC(=O)O)CC(=O)O)CC(=O)O |
